From PMC8248410 (Chemmedchem, 2021)
Where a SMILES comes first, the peptide text is derived from it.

System: HIV‐1NL4‐3
Experiment: SEAP reporter cell HIV‐1 infection assay
Assay type: cell-based
Conditions: running text on Table 1 data; compared with P6‐2
Procedure, shortened: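 CEMx174 indicator cells carrying SEAP under SIV LTR control, grown in RPMI 1640 with 10 % heat‑inactivated FCS, glutamine, penicillin and streptomycin. Peptides added to cells before HIV‑1 NL4‑3, which came from 293T transfection supernatant harvested at 48 h and filtered. SEAP activity in supernatant read 3 days post‑infection by commercial kit. Mean and SEM of ≥3 independent experiments; IC50 from fitted curves.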

Compound	HIV‐1 inhibitory activity, result in words
CC(=O)N[C@@H](CC(C)C)C(=O)N[C@@H](CS)C(=O)N[C@@H](CC(=O)O)C(=O)N[C@@H](CS)C(=O)N1CCC[C@H]1C(=O)N[C@@H](CC(N)=O)C(=O)NCC(=O)N1CCC[C@H]1C(=O)N[C@@H](Cc1c[nH]c2ccccc12)C(=O)N[C@H](C(=O)N[C@@H](Cc1c[nH]c2ccccc12)C(=O)N[C@@H](C)C(=O)N1CCC[C@H]1C(=O)N[C@@H](C)C(=O)N[C@@H](Cc1ccccc1)C(=O)N[C@@H](CS)C(=O)N[C@@H](CCC(N)=O)C(=O)N[C@@H](C)C(=O)N[C@H](C(=O)NCC(=O)O)C(C)C)C(C)C [P6‐2‐11] (Ac-LCDCPNGPWVWAPAFCQAVG-OH)	approximately tenfold loss
Ac-LCDCPNGPWAWVPAFCQAVG-OH (cysteine pairing not given here) [P6‐2‐9]	approximately tenfold loss
